Measurements published in ChEMBL document CHEMBL4385646, “Structural development of 1H-pyrazolo-[3,4-b]pyridine-4-carboxylic acid derivatives as human peroxisome proliferator-activated receptor alpha (PPARα)-selective agonists” (Bioorg Med Chem Lett, 2019).
Substitutions are numbered along the chain they refer to.

Key:
[1] = molecular target: T1, Peroxisome proliferator-activated receptor alpha (Homo sapiens, UniProt Q07869); experiment: Transactivation of human GAL4-fused PPARalpha LBD expressed in human HepG2 cells after 24 hrs by renilla luciferase reporter gene assay; format: cell-based
T1 sequence (Q07869 whole entry): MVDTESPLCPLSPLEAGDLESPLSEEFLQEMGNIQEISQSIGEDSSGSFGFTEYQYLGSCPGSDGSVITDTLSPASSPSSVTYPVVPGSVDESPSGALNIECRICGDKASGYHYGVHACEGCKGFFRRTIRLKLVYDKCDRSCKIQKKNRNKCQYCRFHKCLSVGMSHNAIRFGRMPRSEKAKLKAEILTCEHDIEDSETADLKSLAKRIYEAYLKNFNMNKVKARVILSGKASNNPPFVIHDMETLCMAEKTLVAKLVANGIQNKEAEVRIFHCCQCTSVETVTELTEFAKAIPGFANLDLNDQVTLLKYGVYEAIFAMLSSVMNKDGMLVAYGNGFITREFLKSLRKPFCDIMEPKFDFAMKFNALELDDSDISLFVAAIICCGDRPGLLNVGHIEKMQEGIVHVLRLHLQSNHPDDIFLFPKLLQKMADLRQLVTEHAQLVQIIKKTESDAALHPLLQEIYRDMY

[2] = Effect on cyclophilinA expression in human FLC4 cells after 48 hrs by SYBR green dye-based RT-PCR analysis; format: ADME, cell-based
[3] = molecular target: T2, Peroxisome proliferator-activated receptor alpha (Rattus norvegicus, UniProt P37230); experiment: Transactivation of rat GAL4-fused PPARalpha expressed in human HepG2 cells after 24 hrs by dual renilla-luciferase reporter gene assay; format: cell-based
T2 sequence (P37230 whole entry): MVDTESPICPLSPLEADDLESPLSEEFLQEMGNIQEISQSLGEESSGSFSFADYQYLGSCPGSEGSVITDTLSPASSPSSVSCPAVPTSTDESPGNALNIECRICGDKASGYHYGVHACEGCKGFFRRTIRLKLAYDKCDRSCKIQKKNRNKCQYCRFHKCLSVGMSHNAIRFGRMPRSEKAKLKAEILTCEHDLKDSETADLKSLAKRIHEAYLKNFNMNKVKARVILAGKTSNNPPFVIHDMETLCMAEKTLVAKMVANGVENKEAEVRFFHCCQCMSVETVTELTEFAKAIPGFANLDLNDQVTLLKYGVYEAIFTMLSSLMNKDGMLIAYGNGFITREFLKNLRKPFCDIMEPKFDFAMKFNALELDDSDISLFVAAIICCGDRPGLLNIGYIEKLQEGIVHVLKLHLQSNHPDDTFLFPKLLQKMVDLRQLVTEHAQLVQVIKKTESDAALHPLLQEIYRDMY
How it was run: (§1)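 HepG2 cells carried GAL4-fused human PPARγ or PPARδ, or mouse or rat PPARα, plus the 4xUAS-tk-luc reporter. Cells treated across a concentration range for 24 h. Luciferase normalized to Renilla activity and expressed as fold induction over vehicle, set as 1.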

[4] = Apparent permeability from apical to basolateral side in human Caco2 cells at 25 uM measured up to 2 hrs by LC/MS/MS analysis; format: ADME, cell-based; details: Caco-2
How it was run: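 Caco-2 monolayers; permeability measured apical-to-basolateral (A–B) at 25 μM compound, reported as ×10⁻⁶ cm/s.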

[5] = Protein binding in rat plasma at 20 uM after 5 hrs by LC/MS/MS analysis; format: ADME, cell-free; details: read-out: PPB
How it was run: (§2)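 Compound at 20 μM incubated with plasma at 37°C for 5 h; percent bound to protein determined. Final DMSO 0.2%.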

[6] = molecular target: Peroxisome proliferator-activated receptor alpha (Homo sapiens) (UniProt Q07869); experiment: Displacement of fluormone pan-PPAR green from GST-tagged human PPARalpha ligand binding domain after 3 hrs by TR-FRET assay
[7] = Metabolic stability in human liver microsomes assessed as parent compound remaining at 0.5 uM after 60 mins in presence of NADPH by LC/MS/MS analysis; format: ADME, Microsome; details: liver microsomes, read-out: Stability
How it was run: (§3)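 Compound at 0.5 μM incubated with liver microsomes at 37°C for 1 h; result given as percent remaining. Final DMSO 0.2%.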

[8] = Metabolic stability in rat liver microsomes assessed as parent compound remaining at 0.5 uM after 60 mins in presence of NADPH by LC/MS/MS analysis; format: ADME, Microsome; details: liver microsomes, read-out: Stability; how it was run: as §3
[9] = Protein binding in human plasma at 20 uM after 5 hrs by LC/MS/MS analysis; format: ADME, cell-free; details: read-out: PPB (converted); how it was run: as §2
[10] = molecular target: T3, Peroxisome proliferator-activated receptor alpha (Mus musculus, UniProt P23204); experiment: Transactivation of mouse GAL4-fused PPARalpha expressed in human HepG2 cells after 24 hrs by dual renilla-luciferase reporter gene assay; format: cell-based; how it was run: as §1
T3 sequence (P23204 whole entry): T2 sequence (P37230 whole entry) with L41I, S50G, A85V, V86I, T88A, N96S, A135V, A207G, N265D

[11] = Solubility of the compound in pH 7.4 PBS at 100 uM incubated for 10 mins under shaking condition by HPLC analysis; format: physicochemical
How it was run: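 Aqueous solubility determined in PBS, pH 7.4; reported in μM.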

- EC50 [1]: 660 nM
- EC50 [3]: 15.9 µM
- Papp A→B at 2 h, 25 µM [4]: 51.8 ×10⁻⁶ cm/s
- fraction unbound at 5 h, 20 µM [5]: 0.01
- IC50 [6]: 4.48 µM
- remaining at 1 h, 0.5 µM [7]: 91%
- remaining at 1 h, 0.5 µM [8]: 87%
- fraction unbound at 5 h, 20 µM [9]: 0.003
- EC50 [10]: 11.3 µM
- solubility at 10 min, 100 µM [11]: > 95 µM
SMILES: Cc1cc(C(=O)O)c2c(C(C)C)nn(-c3ccc(Cl)cc3)c2n1
- Activity [2]: Non-Toxic
